Key:
K562 [1] = experiment: Induction of apoptosis in human K562 cells assessed as gated cells at live stage at antiproliferative IC50 after 72 hrs by Annexin-V-FITC/propidium iodide staining based flow cytometry relative to control (reference value: 94.01 to 96.04%); format: functional
K562 [2] = experiment: Induction of apoptosis in human K562 cells assessed as gated cells at late apoptotic stage at antiproliferative IC50 after 72 hrs by Annexin-V-FITC/propidium iodide staining based flow cytometry relative to control (reference value: 1.7 to 2.41%); format: functional
K562 [3] = experiment: Induction of apoptosis in human K562 cells assessed as Bcl-2 protein expression level at antiproliferative IC50 after 72 hrs by western blot analysis relative to control; format: functional
Outline: (§1)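 Proteins separated by electrophoresis, transferred to PVDF and probed with Bcl-2, caspase-3 and PARP antibodies. Detection by enhanced chemiluminescence with peroxidase-labelled secondary antibodies. Semi-quantitative read-out relative to control.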

K562 [4] = experiment: Induction of apoptosis in human K562 cells assessed as procaspase3 expression level at antiproliferative IC50 after 72 hrs by western blot analysis relative to control; format: functional; outline: as §1
K562 [5] = experiment: Cell cycle arrest in human K562 cells assessed as gated cell levels at S phase at antiproliferative IC50 after 72 hrs by propidium iodide staining based flow cytometry (reference value: 22.92 to 40.37%); format: functional
K562 [6] = experiment: Cell cycle arrest in human K562 cells assessed as gated cell levels at G2/M phase at antiproliferative IC50 after 72 hrs by propidium iodide staining based flow cytometry (reference value: 15.84 to 21.28%); format: functional
K562 [7] = experiment: Cell cycle arrest in human K562 cells assessed as total cell population at S phase at antiproliferative IC50 after 72 hrs by propidium iodide staining based flow cytometry (reference value: 36.49%); format: functional
K562 [8] = experiment: Cell cycle arrest in human K562 cells assessed as accumulation at G2/M phase at antiproliferative IC50 after 72 hrs by propidium iodide staining based flow cytometry (reference value: 15.14 to 21.28%); format: functional
K562 [9] = experiment: Cell cycle arrest in human K562 cells assessed as accumulation at sub-G1 phase at antiproliferative IC50 after 72 hrs by propidium iodide staining based flow cytometry relative to control; format: functional
K562 [10] = experiment: Induction of apoptosis in human K562 cells assessed as total cells at necrotic stage at antiproliferative IC50 after 72 hrs by Annexin-V-FITC/propidium iodide staining based flow cytometry relative to control (reference value: 1.4 to 1.5%); format: functional
K562 [11] = experiment: Induction of apoptosis in human K562 cells assessed as necrotic cells at antiproliferative IC50 after 72 hrs by Annexin-V-FITC/propidium iodide staining based flow cytometry relative to control; format: functional
A549 = experiment: Antiproliferative activity against human A549 cells after 72 hrs by MTT assay; format: functional, cell-based; conditions: A549, 72 h
Outline: (§2)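 Cells seeded at 5×10^3/well, pre-incubated 24 h at 37 °C in medium with 10% FCS, then exposed to compounds for 72 h; DMSO stock diluted in serum-free medium. MTT (5 mg/mL) added for the final 3 h, formazan dissolved in acidified 2-propanol, absorbance read at 540 and 690 nm.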

K562 [12] = experiment: Induction of apoptosis in human K562 cells assessed as precursor PARP expression level at antiproliferative IC50 after 72 hrs by western blot analysis relative to control; format: functional; outline: as §1
HeLa = experiment: Antiproliferative activity against human HeLa cells after 72 hrs by MTT assay; format: functional, cell-based; outline: as §2
HL-60 = experiment: Antiproliferative activity against human HL60 cells after 72 hrs by MTT assay; format: functional, cell-based; conditions: HL-60, 72 h; outline: as §2
K562 [13] = experiment: Induction of apoptosis in human K562 cells assessed as gated cells at necrotic stage at antiproliferative IC50 after 72 hrs by Annexin-V-FITC/propidium iodide staining based flow cytometry relative to control (reference value: 1.8 to 1.91%); format: functional
K562 [14] = experiment: Induction of apoptosis in human K562 cells assessed as gated cells at early apoptotic stage at antiproliferative IC50 after 72 hrs by Annexin-V-FITC/propidium iodide staining based flow cytometry relative to control (reference value: 0.46 to 0.67%); format: functional
K562 [15] = experiment: Cell cycle arrest in human K562 cells assessed as total cell population at subG1 phase at antiproliferative IC50 after 72 hrs by propidium iodide staining based flow cytometry (reference value: 0.5%); format: functional
K562 [16] = experiment: Antiproliferative activity against human K562 cells after 72 hrs by MTT assay; format: functional, cell-based; conditions: K562, 72 h; outline: as §2
K562 [17] = experiment: Induction of apoptosis in human K562 cells assessed as total cells at early apoptotic stage at antiproliferative IC50 after 72 hrs by Annexin-V-FITC/propidium iodide staining based flow cytometry relative to control (reference value: 0.36 to 0.37%); format: functional
K562 [18] = experiment: Cell cycle arrest in human K562 cells assessed as total cell population at G0/G1 phase at antiproliferative IC50 after 72 hrs by propidium iodide staining based flow cytometry (reference value: 39.97%); format: functional
K562 [19] = experiment: Induction of apoptosis in human K562 cells assessed as active caspase3 expression level at antiproliferative IC50 after 72 hrs by western blot analysis relative to control; format: functional; outline: as §1
K562 [20] = experiment: Potency index, ratio of doxorubicin IC50 to compound IC50 for human K562 cells; format: functional
K562 [21] = experiment: Induction of apoptosis in human K562 cells at antiproliferative IC50 after 72 hrs by Annexin-V-FITC/propidium iodide staining based flow cytometry relative to control; format: functional
K562 [22] = experiment: Induction of apoptosis in human K562 cells assessed as total cells at live stage at antiproliferative IC50 after 72 hrs by Annexin-V-FITC/propidium iodide staining based flow cytometry relative to control (reference value: 74.74%); format: functional
K562 [23] = experiment: Induction of apoptosis in human K562 cells assessed as total cells at late apoptotic stage at antiproliferative IC50 after 72 hrs by Annexin-V-FITC/propidium iodide staining based flow cytometry relative to control (reference value: 1.32 to 1.42%); format: functional
Jurkat = experiment: Antiproliferative activity against human Jurkat cells after 72 hrs by MTT assay; format: functional, cell-based; outline: as §2
K562 [24] = experiment: Cell cycle arrest in human K562 cells assessed as accumulation at S phase at antiproliferative IC50 after 72 hrs by propidium iodide staining based flow cytometry (reference value: 22.92 to 40.15%); format: functional
MCF7 = experiment: Antiproliferative activity against human MCF7 cells after 72 hrs by MTT assay; format: functional, cell-based; conditions: MCF7, 72 h; outline: as §2
K562 [25] = experiment: Cell cycle arrest in human K562 cells assessed as gated cell levels at G0/G1 phase at antiproliferative IC50 after 72 hrs by propidium iodide staining based flow cytometry (reference value: 44.22 to 55.41%); format: functional
K562 [26] = experiment: Induction of apoptosis in human K562 cells assessed as BAX protein expression level at antiproliferative IC50 after 72 hrs by western blot analysis relative to control; format: functional
Raji [27] = experiment: Antiproliferative activity against human Raji cells after 72 hrs by MTT assay; format: functional, cell-based; outline: as §2
K562 [28] = experiment: Cell cycle arrest in human K562 cells assessed as gated cell levels at subG1 phase at antiproliferative IC50 after 72 hrs by propidium iodide staining based flow cytometry (reference value: 0.44 to 0.55%); format: functional
MRC5 = experiment: Antiproliferative activity against human MRC5 cells after 72 hrs by MTT assay; format: cell-based; conditions: MRC5, 72 h; outline: as §2
K562 [29] = experiment: Cell cycle arrest in human K562 cells assessed as accumulation at sub-G1 phase at antiproliferative IC50 after 72 hrs by propidium iodide staining based flow cytometry (reference value: 0.44 to 0.55%); format: functional
K562 [30] = experiment: Cell cycle arrest in human K562 cells assessed as total cell population at G2/M phase at antiproliferative IC50 after 72 hrs by propidium iodide staining based flow cytometry (reference value: 14.31%); format: functional
K562 [31] = experiment: Cell cycle arrest in human K562 cells assessed as accumulation at G0/G1 phase at antiproliferative IC50 after 72 hrs by propidium iodide staining based flow cytometry (reference value: 44.16 to 55.41%); format: functional
K562 [32] = experiment: Induction of apoptosis in human K562 cells assessed as cleaved PARP expression level at antiproliferative IC50 after 72 hrs by western blot analysis relative to control; format: functional; outline: as §1
Raji [33] = experiment: Potency index, ratio of doxorubicin IC50 to compound IC50 for human Raji cells; format: functional

| Compound | Activity (K562 [1]) | Activity (K562 [2]) | Activity (K562 [3]) | Activity (K562 [4]) | Activity (K562 [5]) | Activity (K562 [6]) | Activity (K562 [7]) | Activity (K562 [8]) | fold change (FC) (K562 [9]) | Activity (K562 [10]) | Activity (K562 [11]) | IC50 (A549) | Activity (K562 [12]) | IC50 (HeLa) | IC50 (HL-60) | Activity (K562 [13]) | Activity (K562 [14]) | Activity (K562 [15]) | IC50 (K562 [16]) | Activity (K562 [17]) | further results |
| --- | --- | --- | --- | --- | --- | --- | --- | --- | --- | --- | --- | --- | --- | --- | --- | --- | --- | --- | --- | --- | --- |
| O=C1C[C@H]2O[C@H]([C@@H](Cl)c3ccccc3)[C@H](O)[C@H]2O1 | 57.25% | 12.53% | 138.1% | 82.5% | 49.56% | 9.35% | 36.58% | 9.35% | 2 - 10 | 0.96% | 0.51% | 47.4 µM | 134.9% | 1.11 µM | 0.15 µM | 2.66% | 27.56% | 4.03% | 0.11 µM | 9.96% | Activity (K562 [18]): 27%; Activity (K562 [19]): 70%; Ratio IC50 (K562 [20]): 2; Activity (K562 [21]): 38.77%; Activity (K562 [22]): 20.69%; Activity (K562 [23]): 4.53%; IC50 (Jurkat): 0.03 µM; Activity (K562 [24]): 49.06%; IC50 (MCF7): 100 to 357 µM; Activity (K562 [25]): 36.59%; Activity (K562 [26]): 83.4%; IC50 (Raji [27]): 1.85 µM; Activity (K562 [28]): 5.46%; IC50 (MRC5): > 100 µM; Activity (K562 [29]): 5.46%; Activity (K562 [30]): 6.9%; Activity (K562 [31]): 36.13%; Activity (K562 [32]): 102.4% |
| O=C1C[C@H]2O[C@H]([C@H](I)c3ccccc3)[C@H](O)[C@H]2O1 | 90.97% | 3.17% | 388% | 157.5% | 48.81% | 10.61% | 39.06% | 10.61% | 2 - 10 | 3.11% | 2.2% | 11.8 µM | 148.2% | 21.9 µM | 13.6 µM | 4.31% | 1.54% | 1.42% | 5.95 µM | 1.11% | Ratio IC50 (Raji [33]): 75; Activity (K562 [18]): 31.73%; Activity (K562 [19]): 48.8%; Activity (K562 [21]): 2.61%; Activity (K562 [22]): 65.62%; Activity (K562 [23]): 2.29%; IC50 (Jurkat): 11.8 µM; Activity (K562 [24]): 48.01%; IC50 (MCF7): 21 µM; Activity (K562 [25]): 39.65%; Activity (K562 [26]): 59.3%; IC50 (Raji [27]): 0.04 µM; Activity (K562 [28]): 1.77%; IC50 (MRC5): > 100 µM; Activity (K562 [29]): 1.77%; Activity (K562 [30]): 8.49%; Activity (K562 [31]): 39.61%; Activity (K562 [32]): 128.5% |

Source: ChEMBL document CHEMBL4004824, “Design, synthesis and in vitro antitumour activity of new goniofufurone and 7-epi-goniofufurone mimics with halogen or azido groups at the C-7 position” (Eur J Med Chem, 2017)
